Test results reported in ChEMBL document CHEMBL1155292, “Synthesis, analgesic and anti-inflammatory activities evaluation of some bi-, tri- and tetracyclic condensed pyrimidines” (Eur J Med Chem, 2009).

What was measured:
Mus musculus [1] = assay: Analgesic activity in albino mouse assessed as decrease in acetic acid-induced writhing at 10.24 mg/kg, po administered 1 hr prior to acetic acid challenge relative to control; type: functional
Outline: (§1)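 Albino mice of either sex, 18–22 g, six per group. Test agents suspended in saline with a few drops of Tween 80 and given by oral stomach tube; controls handled identically without drug. After 1 h, 0.3 ml of 1% acetic acid ip. Writhing contractions counted for 30 min, starting 5 min after injection. % protection versus control mean; mean ± SEM; one-way ANOVA with post hoc test.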

Rattus norvegicus [2] = assay: Antiinflammatory activity in albino rat assessed as inhibition of carrageenan-induced paw edema at 0.029 mmol/kg, po after 4 hrs relative to indomethacin; type: functional
Outline: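 Rat carrageenan paw edema: oral 0.029 mmol/kg in saline/Tween 80, 1 h before subplantar 0.1 ml 1% carrageenan into the right hind paw; six rats per group. Potency is % inhibition of the test compound divided by % inhibition of indomethacin at 4 h.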

Rattus norvegicus [3] = assay: Antiinflammatory activity in albino rat assessed as inhibition of carrageenan-induced paw edema at 0.029 mmol/kg, po after 2 hrs relative to control; type: functional
Outline: (§2)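 Adult albino rats of either sex, 120–150 g, six per group. Compounds at 0.029 mmol/kg suspended in saline with a few drops of Tween 80 and given by oral stomach tube. After 1 h, 0.1 ml of freshly prepared 1% carrageenan in saline injected subplantar into the right hind paw. Paw thickness measured at 1–4 h; % edema inhibition versus control; mean ± SEM; ANOVA.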

Rattus norvegicus [4] = assay: Antiinflammatory activity in albino rat assessed as inhibition of carrageenan-induced paw edema at 0.029 mmol/kg, po after 1 hr relative to control; type: functional; outline: as §2
Rattus norvegicus [5] = assay: Gastrointestinal toxicity in albino rat assessed as ulcerogenic index at 0.029 mmol/kg, po after 5 hrs; type: organism-based; conditions: in vivo
Outline: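 Adult albino rats of either sex (120–150 g), 6 per group, got the test compounds orally by stomach tube as a suspension in saline with a few drops of tween 80. They were the same rats used in the carrageenan paw-edema test. Stomachs were then opened along the great curvature and examined for lesions or bleeding. Ulceration was recorded as the number of rats with ulcers out of 6.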

Rattus norvegicus [6] = assay: Antiinflammatory activity in albino rat assessed as inhibition of carrageenan-induced paw edema at 0.029 mmol/kg, po after 3 hrs relative to control; type: functional; outline: as §2
Rattus norvegicus [7] = assay: Antiinflammatory activity in albino rat assessed as inhibition of carrageenan-induced paw edema at 0.029 mmol/kg, po after 4 hrs relative to control; type: functional; outline: as §2
Mus musculus [8] = assay: Analgesic activity in albino mouse assessed as decrease in acetic acid-induced writhing at 11.75 mg/kg, po administered 1 hr prior to acetic acid challenge relative to control; type: functional; outline: as §1
Mus musculus [9] = assay: Analgesic activity in albino mouse assessed as decrease in acetic acid-induced writhing at 8.12 mg/kg, po administered 1 hr prior to acetic acid challenge relative to control; type: functional; outline: as §1
Rattus norvegicus [10] = assay: Antiinflammatory activity in albino rat assessed as inhibition of carrageenan-induced paw edema at 15 mg/kg, po; type: functional
Outline: (§3)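 Rat carrageenan paw edema with oral dosing at 10, 15, 20 and 25 mg/kg, suspended in saline with Tween 80, 1 h before subplantar 0.1 ml 1% carrageenan into the right hind paw. % edema inhibition versus control at each dose; IC50 (mg/kg) derived from these four doses.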

Rattus norvegicus [11] = assay: Antiinflammatory activity in albino rat assessed as inhibition of carrageenan-induced paw edema at 20 mg/kg, po; type: functional; outline: as §3
Rattus norvegicus [12] = assay: Antiinflammatory activity in albino rat assessed as inhibition of carrageenan-induced paw edema at 10 mg/kg, po; type: functional; outline: as §3
Mus musculus [13] = assay: Analgesic activity in albino mouse assessed as decrease in acetic acid-induced writhing at 7.69 mg/kg, po administered 1 hr prior to acetic acid challenge relative to control; type: functional; outline: as §1
Rattus norvegicus [14] = assay: Antiinflammatory activity in po dosed albino rat assessed as inhibition of carrageenan-induced paw edema; type: functional, organism-based
Outline: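 Adult albino rats of either sex, 120–150 g, groups of 6. Compound suspended in saline with a few drops of tween 80, given by oral stomach tube 1 h before subplantar injection of freshly prepared 1% carrageenan (0.1 ml) in saline into right hind paw. Paw thickness read at 1–4 h; % edema inhibition versus carrageenan control; mean ± SEM, one-way ANOVA with post hoc test.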

Rattus norvegicus [15] = assay: Antiinflammatory activity in albino rat assessed as inhibition of carrageenan-induced paw edema at 25 mg/kg, po; type: functional; outline: as §3
Mus musculus [16] = assay: Analgesic activity in albino mouse assessed as decrease in acetic acid-induced writhing at 8.04 mg/kg, po administered 1 hr prior to acetic acid challenge relative to control; type: functional; outline: as §1
Mus musculus [17] = assay: Analgesic activity in albino mouse assessed as decrease in acetic acid-induced writhing at 8.36 mg/kg, po administered 1 hr prior to acetic acid challenge relative to control; type: functional; outline: as §1
Mus musculus [18] = assay: Analgesic activity in albino mouse assessed as decrease in acetic acid-induced writhing at 8.47 mg/kg, po administered 1 hr prior to acetic acid challenge relative to control; type: functional; outline: as §1
Mus musculus [19] = assay: Analgesic activity in albino mouse assessed as decrease in acetic acid-induced writhing at 8.33 mg/kg, po administered 1 hr prior to acetic acid challenge relative to control; type: functional; outline: as §1

Structure (SMILES)	inhibition in vivo at 10.24 mg/kg (Mus musculus [1]) [%]	relative potency at 29 µmol/kg (Rattus norvegicus [2])	inhibition in vivo at 29 µmol/kg (Rattus norvegicus [3]) [%]	inhibition in vivo at 29 µmol/kg (Rattus norvegicus [4]) [%]	UI (Rattus norvegicus [5])	inhibition in vivo at 29 µmol/kg (Rattus norvegicus [6]) [%]	inhibition in vivo at 29 µmol/kg (Rattus norvegicus [7]) [%]	inhibition in vivo at 11.75 mg/kg (Mus musculus [8]) [%]	inhibition in vivo at 8.12 mg/kg (Mus musculus [9]) [%]	inhibition in vivo at 15 mg/kg (Rattus norvegicus [10]) [%]	inhibition in vivo at 20 mg/kg (Rattus norvegicus [11]) [%]	inhibition in vivo at 10 mg/kg (Rattus norvegicus [12]) [%]	inhibition in vivo at 7.69 mg/kg (Mus musculus [13]) [%]	IC50 (Rattus norvegicus [14]) [mg/kg]	inhibition in vivo at 25 mg/kg (Rattus norvegicus [15]) [%]	inhibition in vivo at 8.04 mg/kg (Mus musculus [16]) [%]	inhibition in vivo at 8.36 mg/kg (Mus musculus [17]) [%]	inhibition in vivo at 8.47 mg/kg (Mus musculus [18]) [%]	inhibition in vivo at 8.33 mg/kg (Mus musculus [19]) [%]
N#Cc1ccc(/N=c2\c(C#N)c3n(c(=O)n2-c2ccccc2)CCC3)cc1	82.9	0.86	28.1	16.9	Non-toxic	28.1	23.6	–	–	–	–	–	–	–	–	–	–	–	–
O=C1NC(c2ccccc2[N+](=O)[O-])NC2=C1C1CCCN1C(=O)N2c1ccccc1 (centres undefined)	–	0.13	14.1	12.3	–	8.65	3.73	86.8	–	–	–	–	–	–	–	–	–	–	–
CC/N=c1/c(C#N)c2n(c(=O)n1-c1ccccc1)CCC2	–	1.11	23.1	7.82	Non-toxic	24.5	30.4	–	74.4	–	–	–	–	–	–	–	–	–	–
C/N=c1/c(C#N)c2n(c(=O)n1-c1ccccc1)CCC2	–	1.27	26.5	19.1	Non-toxic	30.2	34.8	–	–	43	50.8	36	74	17.77	62.7	–	–	–	–
CCN1C(=S)N2CCCC2c2c1ncn(CC)c2=N (centres undefined)	–	0.36	11.6	11.6	–	10.8	9.91	–	–	–	–	–	–	–	–	75.9	–	–	–
CCO/C=N/C1=C(C#N)C2CCCN2C(=S)N1CC (centres undefined)	–	0.75	19	12.3	Non-toxic	20.9	20.5	–	88.1	–	–	–	–	–	–	–	–	–	–
N/N=C(/N)C1=C(N)N(c2ccccc2)C(=O)N2CCCC12 (centres undefined)	–	0.84	27.3	8.97	–	25.9	23	–	–	–	–	–	–	–	–	–	79	–	–
C=CC/N=c1/c(C#N)c2n(c(=O)n1-c1ccccc1)CCC2	–	0.52	19	2.23	Non-toxic	23.1	14.3	–	–	–	–	–	–	–	–	–	–	81.1	–
NC1=C(/C(N)=N\O)C2CCCN2C(=O)N1c1ccccc1 (centres undefined)	–	1	14.9	4.45	–	21.6	27.3	–	–	–	–	–	–	–	–	–	–	–	85.9
